This passage reports inhibition results from PubChem BioAssay AID1517 (The Scripps Research Institute Molecular Screening Center, 2009).

The structures appear in SMILES notation. Some of the results follow. Unmarked numbers belong to inactive results. Calls of active or inactive are those of the source.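 The calls were made as follows: active = percent inhibition of p97 ATPase above a set limit, the primary screen's mean plus 3 SD (cut at about 15% in these data); inactive = the rest.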

Chain of Transitional endoplasmic reticulum ATPase (Homo sapiens) (P55072 whole entry, looked up): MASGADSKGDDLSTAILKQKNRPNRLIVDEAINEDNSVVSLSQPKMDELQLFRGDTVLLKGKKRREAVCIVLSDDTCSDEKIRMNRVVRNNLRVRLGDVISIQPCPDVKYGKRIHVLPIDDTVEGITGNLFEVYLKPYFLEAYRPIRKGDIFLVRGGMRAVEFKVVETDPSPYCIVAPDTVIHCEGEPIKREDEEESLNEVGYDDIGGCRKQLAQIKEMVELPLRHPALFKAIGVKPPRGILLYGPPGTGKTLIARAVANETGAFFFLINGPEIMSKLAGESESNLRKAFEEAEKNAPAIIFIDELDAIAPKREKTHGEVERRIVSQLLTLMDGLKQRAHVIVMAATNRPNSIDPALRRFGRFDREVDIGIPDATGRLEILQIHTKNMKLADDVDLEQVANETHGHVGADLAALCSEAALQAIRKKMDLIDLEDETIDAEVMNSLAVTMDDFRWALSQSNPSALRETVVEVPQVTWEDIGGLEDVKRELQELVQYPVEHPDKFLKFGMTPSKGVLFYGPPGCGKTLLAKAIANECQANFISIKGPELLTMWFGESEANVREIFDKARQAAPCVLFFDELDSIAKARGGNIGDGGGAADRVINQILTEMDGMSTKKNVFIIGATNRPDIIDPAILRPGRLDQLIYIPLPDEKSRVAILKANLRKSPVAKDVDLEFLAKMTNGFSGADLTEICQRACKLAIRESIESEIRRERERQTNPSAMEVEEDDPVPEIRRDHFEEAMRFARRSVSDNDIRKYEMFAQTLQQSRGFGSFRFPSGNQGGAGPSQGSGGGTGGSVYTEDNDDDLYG

The test concerns the target Transitional endoplasmic reticulum ATPase (Homo sapiens) (UniProt P55072). The test is described as follows: blockers of p97 ATP hydrolysis – biochemical, confirmation (AID 1517).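 Also: 0% = DMSO wells and 100% = wells lacking p97 protein.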 The conditions noted are these: recombinant p97 ATPase, Kinase-Glo ATP luminescence; at 8 µM; hits give high values. The method, boiled down:
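Test system: recombinant p97 ATPase. Buffer or medium: Tris/MgCl2/EDTA/DTT buffer, pH 8.0. Compound dosing: one dose, 8 µM nominal final. Timing: 30 min pre-incubation, 3 h ATP reaction. Technique: Kinase-Glo luminescence. Measure: % inhibition versus DMSO and no-enzyme controls. Benchmarks: DMSO-only and no-enzyme wells. Replication: each compound tested in triplicate.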
With `CCN1C(=O)/C(=C2/Sc3ccccc3N2CCCS(=O)(=O)O)SC1=S`, the inhibition is 4.27%. Turning to `O=C(/C=C/c1ccc(Cl)c([N+](=O)[O-])c1)c1ccc(O)cc1`, the inhibition is 10.9%. As to `Cc1no[n+]([O-])c1COc1ccccc1/C=C1\NC(=S)NC1=O`, the inhibition was 39.9% (active). With `NC(N)=N/N=C/c1ccc(OCc2ccc(Cl)cc2Cl)cc1` the figure was 37.7% (active); with `CC(C(=O)O)n1cnc2sc3c(c2c1=O)CCCC3` (stereo not drawn), 6.68%. For `N#Cc1c(N2CCCCC2)nc(N)c2c(N)nc(SCC(=O)O)cc12`, the inhibition is 46% (active). As for `Clc1ccc(C2=CSC3=Nc4cccc5cccc(c45)N23)cc1`, the inhibition was 2.9%. With `CCN(CC)CCNC(=O)CCCCCn1c(=O)[nH]c2cc(C(=O)OC)ccc2c1=O`, the inhibition is 2.31%. With `CCC(C)NC(=O)CSC1=Nc2ccccc2C2=NC(CCC(=O)NCc3ccco3)C(=O)N12` (stereo not drawn) the figure was 4.93%; with `N=C1C(c2nc3ccccc3s2)=C(O)CN1NC(=O)c1ccc([N+](=O)[O-])cc1`, 37.1% (active); with `O=C(OCC1O[C@@H](OC(=O)c2cc(O)c(O)c(O)c2)[C@@H](OC(=O)c2cc(O)c(O)c(O)c2)[C@@H](OC(=O)c2cc(O)c(O)c(O)c2)[C@@H]1OC(=O)c1cc(O)c(O)c(O)c1)c1cc(O)c(O)c(O)c1` (stereo partly drawn), 59.8% (active). Regarding `COc1ccc(Cl)cc1C(=O)NNC(=O)c1nc2nc(C)cc(C)n2n1`, the inhibition is 20.8% (active). On to `COc1ccc(-c2cc(-c3ccc(N)cc3)nc(N)c2C#N)cc1OC`, for which the inhibition was 19.8% (active). With `CC1CCCN(C(C(=O)Nc2ccc(C(C)C)cc2)c2ccc3c(c2)OCO3)C1` (stereo not drawn), the inhibition was -0.84%. Then `CCOc1c(Br)cc(/C=C2\C(=O)N(CCC#N)N=C2C)cc1OC`, with 6.06%; and `Cc1[nH][nH]c(=O)c1C(c1ccc(-c2ccc(Cl)cc2)o1)c1c(C)[nH][nH]c1=O`, with 9.11%. As to `O=C(NNC(=S)Nc1ccccc1)c1cccc(S(=O)(=O)N2CCOCC2)c1`, the inhibition is 3.56%.

`Oc1c(C=Nc2cccc3nsnc23)ccc2ccccc12`: the inhibition was 4.01%. Then `[O-][n+]1onc2c1CCc1[nH]c(-c3ccccc3)nc1-2`, with 39.8% (active). Turning to `Oc1c(Cl)cc(Cl)c(Cl)c1Cc1c(O)c(Cl)cc(Cl)c1Cl`, the inhibition is 73.9% (active). With `C=CCn1c(N)c(C(=O)OCC(C)C)c2nc3ccccc3nc21` the figure was 18.1% (active). For the compound `Cc1cc(C)c2cc(CN(Cc3nnnn3Cc3ccc(F)cc3)C3CCCC3)c(=O)[nH]c2c1`, the inhibition was 4.43%. For `N#CC1=C(N)Oc2[nH]c(=S)[nH]c(=O)c2C12C(=O)Nc1ccccc12` (stereo not drawn), the inhibition was 25.8% (active). Take `Nc1ccc2nc3c(=O)[nH]c(=S)[nH]c3nc2c1`: the inhibition was 25.4% (active).

`CCOC(=O)N1CCC(c2cc(=O)n(-c3ccccc3)[nH]2)CC1`: the inhibition was 7.34%. As for `C=CCn1c(=S)[nH]c2scc(-c3ccco3)c2c1=O`, the inhibition is 13.5%. With `Cc1ccc2c(c1)NCC(C(=O)NC1CCC(C)CC1)O2` (stereo not drawn) the figure was 4.67%; with `CCN(c1ccccc1)S(=O)(=O)c1ccc(N)cc1`, 1.51%; with `O=C(c1[nH]ncc1-c1ccc(Cl)cc1)C1CO1` (stereo not drawn), 12.5%. Consider `COc1ccc2c(c1)C(=C(C#N)C#N)C(=O)N2CCc1ccccc1`, for which the inhibition is 19.5% (active). On to `COc1ccccc1C1C(C#N)=C(N)Oc2c1c(-c1ccccc1)nn2-c1ccccc1` (stereo not drawn), for which the inhibition is 1.04%.

Turning to `COc1ccc(-c2[nH]ncc2/C=N/NC(=O)c2cc(Br)ccc2O)c(OC)c1`, the inhibition was 25.7% (active). Turning to `CC(=O)N1CCc2cc(Br)cc(S(=O)(=O)CCC(=O)Nc3c(C)n(C)n(-c4ccccc4)c3=O)c21`, the inhibition is 2.71%.
